From PubChem
procasp3 activ: activators of human procaspase-3 D3A mutant, primary screen, biochemical, absorbance, PC-3 D3A mutant, single concentration; recombinant procaspase-3 D3A, Ac-DEVD-pNA absorbance 405 nm; activation, % at 8.5 µM; 0.11% of 330,000 active; AID 463141, 2010;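 active means activation above the mean of all tested compounds plus 3 SD, cut at about 21% in these data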;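 further: 0% = DMSO alone and 100% = DMSO wells spiked with extra 5 µM PC-3 D3A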
Target sequence (P42574 whole entry D9A/D28A/D175A): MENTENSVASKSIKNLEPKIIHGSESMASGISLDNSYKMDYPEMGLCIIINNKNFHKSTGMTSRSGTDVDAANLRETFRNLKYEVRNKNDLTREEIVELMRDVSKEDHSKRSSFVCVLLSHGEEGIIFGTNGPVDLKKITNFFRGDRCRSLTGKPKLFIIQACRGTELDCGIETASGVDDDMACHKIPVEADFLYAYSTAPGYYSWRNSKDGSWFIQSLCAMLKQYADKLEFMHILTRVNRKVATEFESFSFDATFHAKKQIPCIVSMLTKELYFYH
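Technique: 405 nm absorbance of p-nitroaniline, reads at 0 and 120 min; Test system: Procaspase-3 D3A mutant; Incubation: 1 h enzyme-compound preincubation, then 2 h substrate reaction, 25 °C; Repeats: singlicate, each compound tested once; Benchmarks: low control DMSO wells, high control DMSO plus 5 µM PC-3 D3A.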
PREPL inh: PREPL enzyme inhibitors, primary screen, biochemical, fluorescence polarization; Prolyl endopeptidase-like (Homo sapiens), Q4J6C6; inhibition, % at 5.96 µM; AID 2751, 2010; 0.68% of 320,000 active; recombinant PREPL, fluorescence polarization activity-based probe;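 further: 0% = enzyme with DMSO and 100% = wells lacking enzyme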
LYPLA2 inh: LYPLA2 inhibitors, primary screen, counter-screen for PME1 inhibitor project, biochemical, fluorescence polarization, FP-Rh probe ABPP; Acyl-protein thioesterase 2 (Homo sapiens), O95372; recombinant LYPLA2; inhibition, % at 5.9 µM; 0.38% of 320,000 active;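 active means inhibition above the screen-wide mean plus 3 SD, limit set per campaign, cut at about 26% in these data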;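 further: 0% = LYPLA2 with DMSO and 100% = wells lacking LYPLA2 enzyme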
Target sequence (O95372 whole entry, looked up): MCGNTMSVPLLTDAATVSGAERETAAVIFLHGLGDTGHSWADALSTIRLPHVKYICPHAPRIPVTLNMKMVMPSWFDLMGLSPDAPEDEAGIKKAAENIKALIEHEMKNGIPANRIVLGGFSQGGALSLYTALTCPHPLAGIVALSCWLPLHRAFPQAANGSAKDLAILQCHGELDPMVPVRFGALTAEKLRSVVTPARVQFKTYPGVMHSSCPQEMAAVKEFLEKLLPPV
proCasp7 act: procaspase-7 activators, primary screen, counter-screen for procaspase-3 activator project, biochemical, absorbance, HTS, human; Caspase-7 (Homo sapiens), P55210; recombinant procaspase-7, Ac-DEVD-pNA absorbance 405 nm; D23A/D198A/D206A triple mutant, cannot self-cleave; scale: DMSO 0, 5 µM enzyme 100; activation, % at 8.5 µM; 0.093% of 330,000 active; AID 463210, 2010;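 active means percent activation above the screen-wide mean plus 3 SD, cut at about 25% in these data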
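Assay system: Uncleavable procaspase-7 mutant enzyme | Input: 2 µM procaspase-7 mutant as dispensed | Timing: 1 h compound preincubation, 2 h substrate cleavage, 25 °C | Repeats: One well per compound | Control set: DMSO wells as 0%, DMSO with 5 µM added PC-7 as 100% | Technique: Epi-absorbance of released pNA at 405 nm, two timepoints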
LYPLA1 counter: LYPLA1 inhibitors, primary screen, counter-screen for PME1 inhibitor project, biochemical, fluorescence polarization, FP-Rh probe ABPP | Acyl-protein thioesterase 1 (Homo sapiens), O75608 | recombinant LYPLA1 | inhibition, % at 5.9 µM | 0.16% of 320,000 active | AID 2174, 2009;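 active means inhibition above the mean of all tested compounds plus 3 SD, set per campaign, cut at about 14% in these data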;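 further: inhibitors block serine hydrolase probe labeling of LYPLA1 so polarization falls; 0% = enzyme with DMSO and 100% = wells lacking LYPLA1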
PREPL confirm: human PREPL enzyme inhibitors, confirmation, biochemical, fluorescence polarization; shares compounds with PREPL inh; recombinant PREPL, fluorescence polarization activity probe; inhibition, % at 5.96 µM; 67% of 2,000 active; AID 2803, 2010;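 further: 0% = protein with DMSO and 100% = wells lacking protein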
* hit, by the source's call. Most compounds without a hit are left out; they make up all but 1.1% or so of the library. Unless noted, no stated cut-off is given here; in the data, active means inhibition above about 43%; inactive means the rest.

For COc1ccc(Nc2c3ccccc3nc3ccccc23)cc1 the results were procasp3 activ -5, PREPL inh 47*, LYPLA2 inh -2, proCasp7 act -6, LYPLA1 counter -2 and PREPL confirm 45*.
Screening c1cncc(CNc2ccc3c(c2)OCO3)c1 returned procasp3 activ -25, PREPL inh 44*, LYPLA2 inh -8, proCasp7 act -28, LYPLA1 counter -1 and PREPL confirm 52*.
Screening c1cncc(N=c2scc(-c3cccc4ccccc34)n2CCCn2ccnc2)c1 returned procasp3 activ 2, PREPL inh 53*, LYPLA2 inh 4, proCasp7 act -3, LYPLA1 counter 6 and PREPL confirm 54*.
Screening C/C(=N\NC(=O)c1ccc(-c2ccccc2)cc1)C1C(=O)c2ccccc2C1=O returned procasp3 activ 0, PREPL inh 10, LYPLA2 inh 5, proCasp7 act -11 and LYPLA1 counter 10.
Screening CCCCN1C(=N)N([C@@H](CN2CCC[C@H]2CN2C(N)=NC[C@@H]2Cc2ccccc2)C(C)C)C[C@H]1Cc1ccccc1 returned procasp3 activ -1, PREPL inh 65*, proCasp7 act 2 and PREPL confirm 59*.
Screening COCCNC(=O)C(c1ccc(C)cc1)N(C(=O)CCC(=O)Nc1ccccn1)C1CCCCC1 (stereo not drawn) returned procasp3 activ 1, PREPL inh 6, LYPLA2 inh 1, proCasp7 act -4 and LYPLA1 counter -3.
For CN1c2ccsc2/C(=N/Nc2ccc(F)cc2)CS1(=O)=O the results were procasp3 activ -22, PREPL inh 57*, LYPLA2 inh 4, proCasp7 act -20, LYPLA1 counter -1 and PREPL confirm 34.
For COc1ccc(COC(=O)Nc2cc3c(C(F)(F)F)nn(C)c3s2)cc1 the results were procasp3 activ -3, PREPL inh 45*, LYPLA2 inh -4, proCasp7 act -4, LYPLA1 counter -7 and PREPL confirm 36.
COc1ccc(NC(=O)c2ccc(-c3ccc(-c4noc(C)n4)cc3C)cc2)cc1N1CCN(C)CC1 was read as procasp3 activ 6, PREPL inh 76*, LYPLA2 inh 2, proCasp7 act -2, LYPLA1 counter 3 and PREPL confirm 60*.
`COc1ccc(S(=O)(=O)N2CCC(C(N)=O)(N3CCCCC3)CC2)cc1OC` gave procasp3 activ -4, PREPL inh 9, LYPLA2 inh -5, proCasp7 act -9 and LYPLA1 counter -2.
For Cc1cc(O)c(CN(C)C)c2c1C(=O)/C(=C/c1ccco1)O2 the results were procasp3 activ -3, PREPL inh -2, LYPLA2 inh 1, proCasp7 act -15 and LYPLA1 counter -2.
COc1ccc(Cl)cc1S(=O)(=O)N1CCCC(C(=O)NCc2ccccn2)C1 (stereo not drawn) was read as procasp3 activ 9, PREPL inh 5, LYPLA2 inh -1, proCasp7 act 0 and LYPLA1 counter -2.
`O=C(C1=C[C@@H](c2ccc(C(F)(F)F)cc2)C[C@@H](OCc2ccc(CO)cc2)O1)N1CCN(Cc2ccccc2)CC1` gave procasp3 activ -1, PREPL inh 52*, LYPLA2 inh -2, proCasp7 act -2, LYPLA1 counter -2 and PREPL confirm 57*.
Screening Cc1nc2nc(SCC(=O)NCCCN3CCCCCC3)nn2c(C)c1Cc1ccccc1 returned procasp3 activ 5, PREPL inh 43*, LYPLA2 inh 4, proCasp7 act -5, LYPLA1 counter -1 and PREPL confirm 37.
Screening COc1cc2c(=O)n(CCCC(=O)NCC3CCCO3)c(=O)n(CC(=O)c3ccc(F)cc3)c2cc1OC (stereo not drawn) returned procasp3 activ 3, PREPL inh 2, LYPLA2 inh 4, proCasp7 act 7 and LYPLA1 counter 4.
Screening CC(Sc1nnc(-c2ccc(OC(F)F)cc2)n1N)C(=O)NCC1CCCO1 (stereo not drawn) returned procasp3 activ 0, PREPL inh -5, LYPLA2 inh -1, proCasp7 act 6 and LYPLA1 counter 0.
Screening c1ccc(C(c2nnnn2Cc2ccco2)N2CCN(c3nc4ccccc4s3)CC2)cc1 (stereo not drawn) returned procasp3 activ 7, PREPL inh 44*, LYPLA2 inh 3, proCasp7 act -18, LYPLA1 counter 0 and PREPL confirm 41.
`NCCCC[C@@H]1NC(=O)c2cc([N+](=O)[O-])cc(I)c2SC[C@@H](C(N)=O)NC(=O)[C@H](Cc2ccc(O)cc2)NC1=O` gave procasp3 activ 0, PREPL inh 54*, LYPLA2 inh -22, proCasp7 act -11, LYPLA1 counter -2 and PREPL confirm 49*.
CCC(C)(C)NC(=O)C(c1ccc(OC)cc1)N(C(=O)CCC(=O)Nc1cc(C)on1)c1cc(OC)ccc1OC (stereo not drawn) was read as procasp3 activ 4, PREPL inh 5, LYPLA2 inh 0, proCasp7 act 10 and LYPLA1 counter 3.
Screening CCOc1ccc(CCNC(=O)c2ccc3c(=O)[nH]c4c(C(=O)NC(C)C)sc(=S)n4c3c2)cc1 returned procasp3 activ 3, PREPL inh 55*, LYPLA2 inh 10, proCasp7 act -5, LYPLA1 counter 0 and PREPL confirm 79*.
For C=CCn1c(SCC(=O)OCC)nc2cc(C(=O)NCc3ccco3)ccc2c1=O the results were procasp3 activ 12, PREPL inh 11, LYPLA2 inh -13, proCasp7 act -4 and LYPLA1 counter -8.
O=C(O)CCC(=O)Nc1sc2c(c1C(=O)NC1CCCC1)CCCC2 was read as procasp3 activ 7, PREPL inh 3, LYPLA2 inh 0, proCasp7 act 2 and LYPLA1 counter -2.
For O=C(c1ccc2c(c1)CCN2S(=O)(=O)c1ccccc1)N1CCN(c2ccc(F)cc2)CC1 the results were procasp3 activ 2, PREPL inh 23, LYPLA2 inh 22, proCasp7 act 3 and LYPLA1 counter 0.
Screening O=C(COC(=O)CNC(=O)c1ccccc1)Nc1ccc(Cl)cn1 returned procasp3 activ 6, PREPL inh 45*, proCasp7 act -5 and PREPL confirm 2.
